Key:
[1] = Inhibition of [methyl-14C]choline uptake in human HT-29 cells at 10 uM incubated for 10 mins followed by removal of medium containing compound and subsequent addition of [methyl-14C]choline measured after 5 mins relative to control; format: functional; details: HT-29, 10 min
In short: (§1)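 Cells at 200,000/well were incubated for 10 min at 37 °C in medium with or without CKα1 inhibitor. The medium was then removed and cells were exposed to [methyl-¹⁴C]choline (31 Ci/mol) for 5 min at 37 °C. Uptake was stopped by aspiration and two ice-cold PBS washes containing choline. Inhibition is expressed as % of untreated control.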

[2] = system: RS4-11; assay: Antiproliferative activity against human RS4-11 cells assessed as inhibition of cell proliferation incubated for 72 hrs by MTT assay; format: functional
In short: (§2)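 Cells seeded at 8 × 10³/well and held 18 h at 37 °C, 5% CO₂. Medium then replaced with compound at several concentrations for 72 h at 37 °C, followed by MTT viability read-out. GI50 is taken against cells given the maximum DMSO (0.25%), which is set as 100% viability. Dose-response curves come from at least three independent experiments run in triplicate and are reported as mean ± SE.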

[3] = system: HT-29; assay: Antiproliferative activity against human HT-29 cells assessed as inhibition of cell proliferation incubated for 72 hrs by MTT assay; format: functional; in short: as §2
[4] = Inhibition of [methyl-14C]choline uptake in human HepG2 cells at 10 uM incubated for 10 mins followed by removal of medium containing compound and subsequent addition of [methyl-14C]choline measured after 5 mins relative to control; format: functional; details: HepG2, 10 min; in short: as §1
[5] = system: CCRF-CEM; assay: Antiproliferative activity against human CCRF-CEM cells assessed as inhibition of cell proliferation incubated for 72 hrs by MTT assay; format: functional; in short: as §2
[6] = Inhibition of [methyl-14C]choline uptake in human HepG2 cells at 30 uM incubated for 10 mins followed by removal of medium containing compound and subsequent addition of [methyl-14C]choline measured after 5 mins relative to control; format: functional; details: HepG2, 10 min; in short: as §1
[7] = system: HeLa; assay: Antiproliferative activity against human HeLa cells assessed as inhibition of cell proliferation incubated for 72 hrs by MTT assay; format: functional; in short: as §2
[8] = Inhibition of [methyl-14C]choline uptake in human HT-29 cells at 30 uM incubated for 10 mins followed by removal of medium containing compound and subsequent addition of [methyl-14C]choline measured after 5 mins relative to control; format: functional; details: HT-29, 10 min; in short: as §1
[9] = target: T1, Choline kinase alpha (Homo sapiens, UniProt P35790); assay: Binding affinity to human CKalpha1 assessed as dissociation constant by spectroflurometry
In short: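 Purified human CK (cloned as reported earlier) at 1 µM was titrated with compound in 25 mM Tris, 150 mM NaCl, pH 7.5 at 25 °C. Compound ranges were 0.1–10 µM for CKα1 and 0.5–200 µM for CKβ. Tryptophan quenching was read with excitation at 280 nm, emission 300–400 nm and 5 nm slits. DMSO-matched controls were run, and Kd was fitted to a single-site model. Results are given as mean ± SD.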
Target sequence in this assay (P35790 whole entry): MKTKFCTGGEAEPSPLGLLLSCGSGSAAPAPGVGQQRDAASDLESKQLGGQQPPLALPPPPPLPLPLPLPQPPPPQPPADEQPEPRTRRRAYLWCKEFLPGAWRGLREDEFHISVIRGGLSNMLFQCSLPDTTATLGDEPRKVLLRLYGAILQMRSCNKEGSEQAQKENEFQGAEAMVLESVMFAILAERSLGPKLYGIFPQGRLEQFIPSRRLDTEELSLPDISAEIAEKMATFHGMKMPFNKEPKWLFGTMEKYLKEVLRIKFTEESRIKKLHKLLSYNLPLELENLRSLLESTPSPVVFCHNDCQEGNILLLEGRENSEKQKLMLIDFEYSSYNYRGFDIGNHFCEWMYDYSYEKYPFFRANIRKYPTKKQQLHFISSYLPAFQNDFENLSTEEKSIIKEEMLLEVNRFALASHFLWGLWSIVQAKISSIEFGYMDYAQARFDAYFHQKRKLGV

[10] = target: T1, Choline kinase alpha; assay: (§3) Inhibition of human CKalpha1 assessed as reduction in 14C incorporation from [methyl-14C]choline to […] at 10 uM using [methyl-14C]choline as substrate preincubated for 5 mins in presence of ATP and MgCl2 followed by substrate addition and measured after 10 mins by liquid scintillation counting method relative to control; details: time 15.0 min
In short: (§4)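 Purified human CKα1 (20 ng) in 100 mM Tris pH 8.5 with 10 mM MgCl₂ and 10 mM ATP, DMSO ≤0.1%, was preincubated 5 min at 37 °C. Reaction was started with 1 mM [methyl-¹⁴C]choline (4500 dpm/nmol), run 10 min at 37 °C and stopped in boiling water. Product was separated by silica TLC, scraped and scintillation-counted against DMSO controls. At least three experiments were run; IC50 was obtained from sigmoidal dose-response fits.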
Target sequence in this assay (P35790 whole entry, looked up): as the sequence (P35790 whole entry) above

[11] = target: T1, Choline kinase alpha; assay: as §3, with “at 30” for “at 10”; details: time 15.0 min; in short: as §4
Target sequence in this assay (P35790 whole entry, looked up): as the sequence (P35790 whole entry) above

| Compound | inhibition at 10 µM [1] [%] | GI50 [2] [µM] | GI50 [3] [µM] | inhibition at 10 µM [4] [%] | GI50 [5] [µM] | inhibition at 30 µM [6] [%] | GI50 [7] [µM] | inhibition at 30 µM [8] [%] | Kd [9] [µM] | inhibition [10] [%] | inhibition [11] [%] |
| --- | --- | --- | --- | --- | --- | --- | --- | --- | --- | --- | --- |
| OC1C[N+]2(Cc3ccc(C(F)(F)F)cc3)CCC1CC2 (stereo unspecified) | 17.6 | > 100 | > 100 | 14.3 | > 100 | 15.1 | 82.3 | 21.6 |  |  |  |
| Clc1ccc2c(N3CCCCCC3)ccnc2c1 |  |  |  |  |  |  |  |  | 45 |  |  |
| CN(C)c1ccncc1 |  |  |  |  |  |  |  |  | 35 |  |  |
| CN(c1ccc(Cl)cc1)c1cc[n+](Cc2ccc(C(F)(F)F)cc2)c2cc(Cl)ccc12 |  | 1.3 | 1.3 |  | 2 |  | 2.6 |  |  | 10.4 | 14.5 |
| CN(c1ccccc1)c1ccnc2cc(Cl)ccc12 |  |  |  |  |  |  |  |  | 82 |  |  |
| CN(C)c1cc[n+](Cc2ccc(C(F)(F)F)cc2)cc1 | 14.3 | 7.9 | 11.2 | 11.7 | 18 | 16.9 | 23.2 | 22.7 |  | 25.4 | 33.5 |
| FC(F)(F)c1ccc(C[N+]23CCC(CC2)CC3)cc1 | 9.1 | > 100 | > 100 | 5.1 | > 100 | 17.7 | 90.8 | 2.4 |  | 8.07 | 24.7 |
| c1ccc(-c2ccc(C[N+]34CCC(CC3)CC4)cc2)cc1 |  | 2.6 | 24.7 |  | 11.8 |  | 29.9 |  |  | 26.6 | 30.2 |
| Clc1ccc2c(N3CCCC3)cc[n+](Cc3ccc(-c4ccccc4)cc3)c2c1 |  | 0.05 | 0.04 |  | 0.04 |  | 0.28 |  |  | 36.9 | 46.3 |
| CN(c1ccccc1)c1cc[n+](Cc2ccc(C(F)(F)F)cc2)c2cc(Cl)ccc12 |  | 2.7 | 3 |  | 2.1 |  | 2.1 |  |  |  |  |
| c1cc(N2CCCC2)ccn1 |  |  |  |  |  |  |  |  | 49 |  |  |
| FC(F)(F)c1ccc(C[n+]2ccc(N3CCCC3)cc2)cc1 |  | 7.6 | 8.1 |  | 12 |  | 42.1 |  |  |  |  |
| OC1C[N+]2(Cc3ccc(-c4ccccc4)cc3)CCC1CC2 (stereo unspecified) |  | 1.7 | 34 |  | 16.9 |  | 27.5 |  |  | 45.6 | 53 |
| CN(c1ccc(Cl)cc1)c1cc[n+](Cc2ccc(-c3ccccc3)cc2)cc1 | 78.4 | 0.14 | 0.23 | 83.3 | 0.3 | 94.8 | 0.91 | 95 |  |  |  |
| c1ccc(-c2ccc(C[n+]3ccc(N4CCCCCC4)c4ccccc43)cc2)cc1 |  | 12.8 | 17.5 |  | 8.6 |  | 14.8 |  |  |  |  |
| Clc1ccc2c(N3CCCC3)cc[n+](Cc3ccccc3)c2c1 |  | 1.23 | 4.1 |  | 3.4 |  | 19.6 |  |  | 31.5 | 35 |
| CN(C)c1cc[n+](Cc2ccccc2)cc1 |  | 30.3 | > 100 |  | 54.3 |  | 44.2 |  | 14 |  | 37.2 |
| FC(F)(F)c1ccc(C[n+]2ccc(N3CCCC3)c3ccc(Cl)cc32)cc1 |  | 1 | 12.9 |  | 3 |  | 15 |  |  |  | 24.9 |
| FC(F)(F)c1ccc(C[n+]2ccc(N3CCCCCC3)c3ccc(Cl)cc32)cc1 |  | 3.2 | 5.4 |  | 4.6 |  | 4.7 |  |  | 34.7 | 52.7 |
| CN(C)c1cc[n+](Cc2ccc(-c3ccccc3)cc2)cc1 |  | 0.83 | 0.29 |  | 0.43 |  | 0.74 |  | 1.7 | 18.9 | 26.4 |

From ChEMBL document CHEMBL4706596, “Synthesis, biological evaluation, in silico modeling and crystallization of novel small monocationic molecules with potent antiproliferative activity by dual mechanism” (Eur J Med Chem, 2020)
